From ChEMBL document CHEMBL1156489, “Small molecule receptor agonists and antagonists of CCR3 provide insight into mechanisms of chemokine receptor activation” (J Biol Chem, 2007)
Substitutions are numbered along the chain they refer to. Activity calls are given as the source filed them. The calls are words filed in the database; no cut-off is given here.

Columns and labels:
[1] = target: T1, C-C chemokine receptor type 3 (Homo sapiens) (UniProt P51677); assay: Reduction of human recombinant CCR3 expression in mouse L1.2 cells relative to control; format: cell-based; design: scale not given: the % may be the effect or the level left
T1 sequence (whole entry): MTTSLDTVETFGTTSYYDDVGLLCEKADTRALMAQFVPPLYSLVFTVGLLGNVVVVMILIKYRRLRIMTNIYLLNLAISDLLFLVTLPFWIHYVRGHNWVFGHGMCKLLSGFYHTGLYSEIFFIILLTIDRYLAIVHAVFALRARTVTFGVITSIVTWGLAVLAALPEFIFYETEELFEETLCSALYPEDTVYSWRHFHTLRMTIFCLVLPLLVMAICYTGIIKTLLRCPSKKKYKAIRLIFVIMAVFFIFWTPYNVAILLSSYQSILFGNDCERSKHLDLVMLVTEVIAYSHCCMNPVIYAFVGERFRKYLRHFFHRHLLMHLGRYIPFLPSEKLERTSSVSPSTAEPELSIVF
Procedure, shortened: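 In duplicate, 1 × 10^6 CCR3-L1.2 cells in ice-cold medium were warmed to 37°C for 20 min, then given stimulus (100 nM CCL11 or 10 μM compound) for 20 min; ice-held tubes and a buffer tube served as controls. Surface CCR3 was measured by anti-CCR3 flow cytometry as mean fluorescence minus isotype, expressed as % of buffer-treated cells.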

[2] = test system: T2, C-C chemokine receptor type 3 (Homo sapiens), P51677 [Y113A]; assay: Agonist activity at human recombinant CCR3 Y113A mutant expressed in mouse L1.2 cells assessed as induction of chemotaxis; format: functional, cell-based
T2 sequence (whole entry): T1 sequence (whole entry) with Y113A
Procedure, shortened: (§1)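 L1.2 cells transfected with CCR3 (stable line kept in 1 mg/ml G-418, or transient electroporation at 1 μg DNA/1 × 10^6 cells, then overnight 10 mM sodium butyrate). Duplicate agonist concentrations in RPMI/0.1% BSA were placed in the lower wells and 2 × 10^5 cells on the upper filter (5 μm pores). After 5 h at 37°C, 5% CO2, migrated cells were counted by hemocytometer and expressed as % migrating.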

[3] = target: T1, C-C chemokine receptor type 3 (Homo sapiens); assay: Agonist activity at human recombinant CCR3 expressed in eosinophils; format: functional
Procedure, shortened: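 Gated autofluorescence forward scatter (shape change) assay. Granulocytes from healthy-donor blood were isolated on plasma/Percoll gradients and pre-incubated at 5×10^6 cells/ml for 30 min at room temperature in GAFS buffer (PBS, 0.9 mM CaCl2, 0.5 mM MgCl2, 10 mM HEPES, 10 mM glucose, 0.1% BSA). Cells were exposed to varying compound concentrations for 4 min at 37°C, chilled, fixed and read by flow cytometry.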

[4] = target: T1, C-C chemokine receptor type 3 (Homo sapiens); assay: Agonist activity at human recombinant CCR3 expressed in mouse L1.2 cells assessed as receptor internalization at 10 uM after 20 mins by flow cytometry
[5] = test system: T3, C-C chemokine receptor type 3 (Homo sapiens), P51677 [Y41A]; assay: Agonist activity at human recombinant CCR3 Y41A mutant expressed in mouse L1.2 cells assessed as induction of chemotaxis; format: functional, cell-based; procedure, shortened: as §1
T3 sequence (whole entry): T1 sequence (whole entry) with Y41A

[6] = target: T1, C-C chemokine receptor type 3 (Homo sapiens); assay: Agonist activity at human recombinant CCR3 expressed in mouse L1.2 cells assessed as induction of chemotaxis; format: functional, cell-based; procedure, shortened: as §1
[7] = test system: T4, C-C chemokine receptor type 3 (Homo sapiens), P51677 [E287Q]; assay: Agonist activity at human recombinant CCR3 E287Q mutant expressed in mouse L1.2 cells assessed as induction of chemotaxis; format: functional, cell-based; procedure, shortened: as §1
T4 sequence (whole entry): T1 sequence (whole entry) with E287Q

Question: What does the source list for `O=C(Cc1cccc2occc12)Nc1cc[n+](CCCc2ccccc2)c(Br)c1`?
Answer: Activity [1]: 59.4%; Activity [2]: inactive; Activity [3]: Dose-dependent effect; Activity [4]: Active; Activity [5]: inactive; Activity [6]: Dose-dependent effect; Activity [7]: inactive
